Screening data (PubChem)
An excerpt weighted towards active compounds, which were near 2.8% of everything screened.
ABHD4 inh: ABHD4 (mouse) inhibition, primary FP screen. Q8VD66. purified mABHD4, FP-Rh probe fluorescence polarization. inhibition, % at 8.92 µM. 370,000 tested, 0.54% active. AID 720543;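 active means inhibition exceeding the mean over every tested compound plus 3 SD, cut at about 30% in these data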;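 further: 0% = plate median of compound wells and 100% = S159A mutant with DMSO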
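assay system = mABHD4 protein | compound dosing = single nominal dose of 8.92 µM, 0.89% DMSO final | read-out basis = percent inhibition of probe binding, normalized to plate controls | schedule = Enzyme–compound pre-incubation 45 min, then probe 60 min, both 25 °C | detection = fluorescence polarization, excitation 525 nm, emission 598 nm, BODIPY TMR filters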
pPAFAH FP inh: inhibitors of human plasma PAF acetylhydrolase (pPAFAH); 330,000 tested, 1.5% active; recombinant pPAFAH, FP-rhodamine probe fluorescence polarization; Q13093; inhibition, % at 3.39 µM;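 active means inhibition above the mean inhibition across the screen plus 3 SD, cut at about 25% in these data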;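 further: inhibitors block binding of the rhodamine activity-based probe so polarization drops; 0% = enzyme with DMSO and 100% = wells lacking pPAFAH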
HTRA1 inh: inhibitors of human serine peptidase HTRA1; recombinant HTRA1, FP-rhodamine activity-based probe, fluorescence polarization; 340,000 tested, 0.5% active; AID 504803; Q92743; inhibition, % at 5.96 µM; in the data active means inhibition above about 36%;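 further: 0% = enzyme with DMSO and 100% = wells lacking enzyme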
Target sequence (Q92743 whole entry, looked up): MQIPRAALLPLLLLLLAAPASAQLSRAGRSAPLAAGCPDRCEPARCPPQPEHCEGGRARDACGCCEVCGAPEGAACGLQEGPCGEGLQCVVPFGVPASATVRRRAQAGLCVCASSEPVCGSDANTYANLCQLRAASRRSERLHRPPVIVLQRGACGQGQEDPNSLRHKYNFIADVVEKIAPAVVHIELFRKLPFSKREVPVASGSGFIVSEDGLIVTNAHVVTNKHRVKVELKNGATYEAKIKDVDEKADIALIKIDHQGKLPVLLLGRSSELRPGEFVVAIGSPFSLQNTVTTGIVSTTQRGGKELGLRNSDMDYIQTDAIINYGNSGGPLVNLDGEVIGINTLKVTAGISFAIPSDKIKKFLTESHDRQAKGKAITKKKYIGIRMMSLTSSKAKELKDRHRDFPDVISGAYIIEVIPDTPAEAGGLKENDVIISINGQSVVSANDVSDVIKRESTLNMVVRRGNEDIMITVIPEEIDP
PAFAH1B3 inh: PAFAH1B3 (human) inhibition. 340,000 tested, 0.28% active. AID 492972. Q15102. recombinant PAFAH1B3, FP-rhodamine probe, fluorescence polarization. inhibition, % at 3.39 µM;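 active means inhibition above the screen-wide average of all tested compounds plus 3 SD, cut at about 25% in these data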;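 further: 0% = enzyme with DMSO only and 100% = wells lacking PAFAH1B3 protein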
PAFAH1B2 FP inh: blocks human PAF acetylhydrolase 1b catalytic subunit 2; P68402; recombinant PAFAH1B2, FP-rhodamine activity probe, fluorescence polarization; inhibition, % at 3.39 µM; 340,000 tested, 1.2% active; AID 492953;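 active means inhibition above the mean of all tested compounds plus 3 SD, cut at about 24% in these data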;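 further: 0% = enzyme with DMSO and 100% = wells lacking PAFAH1B2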
PAFAH2 FP inh: inhibitors of human PAFAH2; recombinant PAFAH2, FP-rhodamine activity probe, fluorescence polarization; inhibition, % at 3.39 µM; 340,000 tested, 0.99% active;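 active means inhibition above the mean over all tested compounds plus 3 SD, cut at about 30% in these data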;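 further: inhibitors block probe labeling of enzyme so polarization drops; 0% = enzyme with DMSO and 100% = wells lacking PAFAH2 protein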
* = called active by the depositor; · = not tested or not shown.

SMILES | ABHD4 inh | pPAFAH FP inh | HTRA1 inh | PAFAH1B3 inh | PAFAH1B2 FP inh | PAFAH2 FP inh
COc1ccc(OC)c(C2C(C#N)=C(N)Oc3cc(C)[nH]c(=O)c32)c1 (stereo not drawn) | 5.5 | 1.9 | 3.9 | 2.0 | -1.5 | -3.6
O=C(CCN1C(=O)/C(=C/c2ccccc2)SC1=S)Nc1ccccn1 | 1.1 | 0.6 | 5.1 | 1.6 | 6.1 | -0.4
Cc1c(NC(=O)CSc2ccc(Cl)cc2)cccc1-c1nc2ncccc2o1 | -4.1 | 18.1 | -21.1 | 2.5 | 25.1* | -0.4
Nc1ccccc1O | · | 9.3 | 19.9 | 12.6 | 3.5 | -4.8
O=C(O)c1ccccc1C(=O)NCCc1c(C(=O)O)[nH]c2ccc(Cl)cc12 | -5.5 | 3.0 | 6.9 | 7.4 | 33.4* | 5.5
O=C(N/N=C/c1cn(Cc2cccc(F)c2)c2ccccc12)c1cc(O)cc(O)c1 | 25.8 | · | 3.9 | 44.2* | 25.8* | 8.3
COC(=O)[C@]12C[C@H](CC(=O)N3CCN(C(=O)c4ccco4)CC3)C(=O)N(Cc3ccc(Cl)cc3Cl)C1=C[C@H](C(C)C)O[C@@H]2C1CC1 | 1.2 | · | · | · | · | ·
O=C1CC(c2ccc3ccccc3c2)N=C2N(Cc3ccc4c(c3)OCO4)C/C(=C/c3ccccc3)N12 (stereo not drawn) | -16.1 | · | · | · | · | ·
O=C(Nc1ccc(N2CCCCC2)cc1)c1ccccc1 | 0.1 | 2.4 | -11.5 | -0.3 | -4.2 | -3.2
NC(=O)C(CC(=O)O)NC(=O)[C@@H]1CCCNc2c(I)cc([N+](=O)[O-])cc2C(=O)N[C@@H](CO)C(=O)N[C@@H](Cc2ccc(O)cc2)C(=O)N1 (stereo partly drawn) | · | 26.3* | -5.0 | 7.3 | 8.3 | -1.5
CCCc1ccc(C(C)NC(=S)NCc2ccc(F)cc2)cc1 (stereo not drawn) | -25.0 | 4.4 | -42.0 | 5.4 | 14.8 | -7.1
O=C(N[C@H]1C/C=C\C[C@H](CC(=O)N(CCO)Cc2ccccc2)C(=O)N[C@H](Cc2c[nH]c3ccccc23)COC1=O)OCC1c2ccccc2-c2ccccc21 | -13.5 | 32.8* | -12.6 | 13.0 | -1.1 | 9.6
CC(C)(C)c1ccc(-c2noc(CCC(=O)NC3CC3)n2)cc1 | 0.9 | · | · | · | · | ·
Nc1ccc(C(=O)O)cc1[N+](=O)[O-] | 7.6 | -2.0 | 1.4 | 9.1 | 3.2 | 3.5
CCCCCC(=O)N/N=C/c1ccc([N+](=O)[O-])o1 | 7.1 | 2.0 | 8.4 | 7.3 | 4.3 | 3.6
COC(=O)C1=CN(c2cccc(C)c2)C=C(C(=O)OC)C1c1cc(OC)c(O)c([N+](=O)[O-])c1 | 8.2 | 29.2* | 52.4* | 11.4 | 16.3 | 7.0
Cc1ccc(OCc2nnc(NC(=O)c3ccco3)s2)cc1 | 0.9 | -3.1 | -1.1 | 4.6 | 25.2* | 1.6
COC(=O)C1=C(Nc2ccccc2NS(=O)(=O)c2ccc(C(F)(F)F)cc2Cl)CSC1 | -1.8 | 24.2 | 2.1 | 2.2 | 28.2* | 7.5
O=C(N1CCOCC1)N1CCN(S(=O)(=O)c2ccc(Cl)cc2)CC1 | -1.4 | 2.8 | -3.0 | 10.2 | 24.9* | 4.0
CN[C@H]1C[C@H]2c3cc(-c4ccccc4C)ccc3CCN2C[C@H]1[C@H](C)O | -4.1 | · | · | · | · | ·
O=C(Cn1cc(SCc2ccc(F)cc2)c2ccccc21)N1CCOCC1 | -9.5 | 12.5 | 5.0 | 8.9 | 4.7 | 1.7
CC(NC(=O)COC(=O)C12CC3CC(CC(Br)(C3)C1)C2)c1ccccc1 (stereo not drawn) | -3.3 | 3.3 | -14.9 | 1.9 | 40.5* | 13.5
Cc1nn(-c2ccccc2)c2sc(C(=O)NC3CCCCCC3)cc12 | -3.1 | · | · | · | · | ·
N#CCC[C@H]1CC[C@]2(CCCN(Cc3ccccc3)C2)O1 | 5.0 | · | · | · | · | ·
CC1CC(C)CN(C(=O)COC(=O)/C=C/c2ccco2)C1 (stereo not drawn) | 6.1 | 0.6 | 2.6 | 5.6 | 6.0 | 10.0
SMILES | ABHD4 inh | pPAFAH FP inh | HTRA1 inh | PAFAH1B3 inh | PAFAH1B2 FP inh | PAFAH2 FP inh
O=C1CSC(c2ccc(Cl)cc2)N1c1cccnc1 (stereo not drawn) | -0.6 | -0.2 | 10.4 | 4.6 | 25.0* | 6.8
O=C1N[C@@H](Cc2c[nH]c3ccccc23)COC(=O)[C@@H](Cc2ccc(F)cc2)C/C=C\C[C@H]1CC(=O)N(CCO)Cc1ccccc1 | -11.3 | 28.5* | -25.9 | 5.2 | 15.2 | 4.0
COc1cc(/C=N/Nc2nc(C)nc3c2cnn3-c2ccccc2)ccc1O | 5.0 | · | 4.3 | 5.3 | 27.9* | 9.5
O=C(Nc1ncc(Cc2ccccc2)s1)C1=NCCN1 | 2.8 | 9.3 | 4.6 | 6.8 | 3.4 | -4.6
O=C(NNC(=S)Nc1ccc(Cl)c(Cl)c1)c1cccc([N+](=O)[O-])c1 | 16.7 | 31.8* | · | · | · | ·
Nc1cccc(C2=Nc3cccc4cccc(c34)N2)c1 | -3.8 | -2.8 | -3.2 | 32.6* | 25.2* | -12.5
O=C(COC(=O)c1ccccc1NC(=O)c1ccco1)Nc1ncc(Cl)cc1Cl | -13.2 | 5.9 | -30.9 | -0.3 | -4.0 | 8.4
